Vif imaging – inhibitors of HIV Vif. HEK293T cells, Vif self-association by quenched fluorescence, imaging, 24 h. inhibition, % at 7.49 µM. actives 0.35% (n = 340,000). AID 602346; in the data active means inhibition above about 50%, passing the limit was not always enough
SR-BI DiI-HDL act – activators of SR-BI mediated HDL lipid uptake; CHO ldlA[mSR-BI] cells, DiI-HDL uptake fluorescence, 3 h; 100 = double the neutral-control signal; activation, % at 12.5 µM; actives 0.096% (n = 320,000); AID 504775;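 active means mean replicate activation of at least 60% and every replicate at or above 60%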;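 further: 0% = median plate neutral-control signal and 100% = twice that signal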
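System: LDL receptor-deficient CHO ldlA cells overexpressing murine SR-BI | Timing: 3 h uptake period with compound, 37 °C | Medium: HEPES-buffered (25 mM, pH 7.4) F12 plus 0.5% BSA | Dosing: Single-point compound dose | Signal: Bottom-read fluorescence, 550/595 nm | Read-out: Retained DiI signal reflecting DiI-HDL uptake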
SMARCA2 activ – SMARCA2 function activation, primary screen; MG213 cells, MMTV-luciferase reporter, dexamethasone, overnight; activation, % at 9.1 µM; actives 1% (n = 370,000); AID 652017; in the data active means activation above about 7.8%;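 further: 0% = vehicle wells and 100% = reference activator wells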
SR-BI HDL uptake – blocks mouse SR-BI lipid uptake from DiI-HDL; inhibition, % at 12.5 µM; ldlA[mSR-BI] CHO cells, DiI-HDL uptake fluorescence, 3 h; Q61009; actives 0.96% (n = 320,000);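 active means mean replicate inhibition of at least 70% and a set share of replicates each scoring 70 or more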;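 further: 0% = median of neutral control wells and 100% = median of positive control wells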
Target sequence (Q61009 whole entry, looked up): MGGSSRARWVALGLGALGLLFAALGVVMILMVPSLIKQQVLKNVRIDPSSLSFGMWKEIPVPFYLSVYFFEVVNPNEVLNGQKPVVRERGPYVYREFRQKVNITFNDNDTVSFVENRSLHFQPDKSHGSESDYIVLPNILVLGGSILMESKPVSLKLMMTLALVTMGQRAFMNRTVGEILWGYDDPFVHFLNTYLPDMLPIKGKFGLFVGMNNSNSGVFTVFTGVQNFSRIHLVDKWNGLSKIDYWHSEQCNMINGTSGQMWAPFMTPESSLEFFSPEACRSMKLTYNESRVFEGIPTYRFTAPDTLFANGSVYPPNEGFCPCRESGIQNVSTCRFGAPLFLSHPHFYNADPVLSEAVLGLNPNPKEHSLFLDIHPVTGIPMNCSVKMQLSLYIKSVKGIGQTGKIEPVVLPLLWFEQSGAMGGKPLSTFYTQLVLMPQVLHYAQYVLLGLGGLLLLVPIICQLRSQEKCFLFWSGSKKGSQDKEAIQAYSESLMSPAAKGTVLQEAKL
TAG inh – inhibitors of triacylglycerol accumulation | AID 651582 | inhibition, % at 12.5 µM | H9c2 cells, Nile Red lipid (TAG) fluorescence; cells loaded with 200 µM oleic acid | actives 0.66% (n = 230,000);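 active means pattern-corrected inhibition of lipid staining of at least 50% with the nuclear-stain viability signal not falling by more than 50%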;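 further: 0% = DMSO wells and 100% = triacsin C control wells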
Starred values were filed as active, the others as inactive; i = inactive; u = inconclusive; x = no result shown. This is a sample that favours compounds with a hit; in the whole collection about 2.5% have one here.

SMILES	Vif imaging	SR-BI DiI-HDL act	SMARCA2 activ	SR-BI HDL uptake	TAG inh
Cc1ccc(CNC(=O)c2cc3c(-c4ccc(Cl)cc4)nn(C)c3s2)o1	-30	-76	-3	76*	41
COc1ccccc1NS(=O)(=O)c1cc([N+](=O)[O-])ccc1N/N=C/c1c[nH]c2ccccc12	i	-83	1	83*	-8
C/C(=N/NC(=O)CSCc1ccc(Cl)cc1)c1cccc(NC(=O)c2ccccc2)c1	10	-81	-2	81*	x
CCCCCCN1C=C/C(=C\C=C(C#N)C#N)c2ccccc21	5	-76	1	76*	x
Cc1ccc(C2=CCN(C)C(=O)N2c2ccccc2)cc1	x	x	-3	x	x
CC(=O)N1CCC(c2nc3ccccc3n2C(C)C(=O)NCc2ccccc2)CC1 (stereo unspecified)	x	x	-1	x	x
Cc1cccc2cc(C#N)c(SCC(=O)N3CC(=O)Nc4ccccc43)nc12	61*	2	0	-2	44
O=c1sc(N2CCN(c3ccc(F)cc3)CC2)nc2ccsc12	68*	-36	2	36	28
CCC1CCc2sc(C(=O)NNC(=S)NCC3CCCO3)cc2C1 (stereo unspecified)	0	-14	-3	14	-6
COc1ccc(C[C@@H]2OC3(C=CC(=O)C=C3)O[C@H]2Cc2ccc(OC)cc2)cc1	69*	1	x	-1	75
CS(=O)(=O)Oc1ccc2c(c1)O/C(=C\c1cccc([N+](=O)[O-])c1)C2=O	13	-8	0	8	x
O=C(C1CCCN1S(=O)(=O)c1ccc(Br)s1)N1CCc2ccccc2C1 (stereo unspecified)	x	x	-4	x	x
COc1cc(NC(=O)c2ccc([N+](=O)[O-])o2)ccc1NC(=O)c1cccs1	-3	-67	-1	67	84
Cc1ccc(C)c(OCc2nc(-c3cccnc3)no2)c1	x	-28	-1	28	x
CCc1cccc2c1Sc1ccccc1CC2N1CCNCC1 (stereo unspecified)	7	-6	-3	6	67*
CCOc1ccc(/C=C2\CCC(C3CCCC3)C2=O)cc1OC (stereo unspecified)	-14	-7	0	7	x
C[C@@H]1ON(C)[C@H]2C[C@H]3c4[nH]c5c(-c6ccccc6F)cccc5c4CCN3C(=O)[C@@H]12	x	x	0	x	x
Nc1ncnc2c1ncn2C1OC(C(=O)NC2CC2)C(O)C1O (stereo unspecified)	160*	8	7	-8	-17
Cc1cccc(NC(=O)/C(C#N)=C/c2cn(CC(=O)NCc3ccco3)c3ccccc23)c1C	72*	-30	-1	30	x
CCCN1C(=O)c2cc(C(=O)Nc3ccc(OC)cc3OC)ccc2C1Nc1ccc(OC)cc1OC (stereo unspecified)	-1	-74	-5	74*	-20
CC(Oc1coc(CN2CCN(C(=O)c3ccco3)CC2)cc1=O)c1ccccc1 (stereo unspecified)	-1	11	-3	-11	11
CCCOc1ccc(F)cc1-c1cc(C(=O)NCc2ccccc2)[nH]n1	23	x	0	x	-4
O=C(Nc1ccc(N2CCCC2)cc1)c1cc2ccccc2o1	0	-72	1	72*	5
O=C(CCN1C(=O)C2C3C=CC(C3)C2C1=O)Nc1ccccn1 (stereo unspecified)	-6	30	7.8*	-30	x
CN(C)c1cccc(Oc2nc3c(c(=O)n(C)c(=O)n3C)n2C)c1	-3	-89	-1	89*	x
SMILES	Vif imaging	SR-BI DiI-HDL act	SMARCA2 activ	SR-BI HDL uptake	TAG inh
O=C(Nc1ccc(N2CCCCCC2)cc1)c1cccc(S(=O)(=O)N2CCOCC2)c1	-3	-71	-6	71*	1
O=C(N/N=C/c1cc([N+](=O)[O-])ccc1O)c1cccc2ccccc12	0	-129	5	129*	10
C=CCCN1[C@@H](Cc2ccccc2)COc2ccccc2S1(=O)=O	x	x	-2	x	x
Cc1ccc(C(=O)Nc2ccc(N3CCOCC3)cc2)cc1S(=O)(=O)N1CCCCC1	2	-22	-2	22	-18
Cc1cccc(NC(=O)CC2CCC2)c1	17	-4	-2	4	x
O=C(NCc1ccccc1)[C@@H]1CCCN1C(=O)[C@H]1CCCN1C(=O)c1ccccc1Cl	x	x	-1	x	x
COc1ccc(N2CCN(CCCNC(=O)C(=O)c3c(C)n(C)c4ccccc34)CC2)cc1	54*	-15	-2	15	x
c1ccc2nc(-c3ccc4c(c3)OCO4)ccc2c1	-14	-32	-1	32	x
O=C(N/N=C/c1cc([N+](=O)[O-])ccc1O)c1ccc(COc2ccc3c(c2)CCC3)o1	7	-136	-2	136*	17
Cc1ccsc1/C=N/NC(=O)c1nnn(-c2nonc2N)c1-c1ccccc1	u	-52	-3	52	x
COc1ccc(-c2cc(C(F)(F)F)n3nc(C(=O)NCCN4CCOCC4)cc3n2)cc1	-1	-77	-2	77*	-13
CCOC(=O)c1c(C)[nH]c(C(=O)COC(=O)c2ccncc2)c1C	1	-14	2	14	9
CCOC(=O)CCCNC(=O)OCCCN1CCC2(CCC(c3ccccc3)CC2)C1=O (stereo unspecified)	x	x	-3	x	x
CCCCC(=O)NC(c1cccc([N+](=O)[O-])c1)c1ccc2cccnc2c1O (stereo unspecified)	0	-39	-2	39	76*
COc1ccccc1/C=N/N(C(C)=O)c1nc(-c2ccc(F)cc2)cs1	1	-82	0	82*	21
CCC(=O)n1nc(-c2ccc(Cl)cc2)nc1SC	53*	-22	-3	22	-23
COC(=O)[C@]12C[C@H](CC(=O)NCCCCc3ccccc3)C(=O)N(Cc3ccccc3)C1=C[C@H](C1CCCC1)O[C@@H]2C	x	x	1	x	x
CCn1c(SCC(=O)NN=Cc2cc(OC)ccc2OC)nnc1-c1ccc(OC)cc1	x	x	2	x	x
COc1cc(/C=N/NC(=O)c2cccnc2)ccc1OC(=O)c1cc(OC)c(OC)c(OC)c1	25	-73	1	73*	x
Cc1ccc(Nc2nc(N/N=C\c3ccc4c(c3)OCO4)nc(N3CCOCC3)n2)cc1	-4	-86	-1	86*	136
COc1ccc(C(=O)N/N=C/c2cc(Br)ccc2O)cc1OC	-3	-120	-4	120*	56*
COc1cc2c(cc1OC)CN(c1ccc([N+](=O)[O-])cc1Cl)CC2	-1	-80	-4	80*	x
Cc1cc(C)c2c(CN3CCN(Cc4ccccc4)CC3)cc(=O)oc2c1	104*	-2	2	2	x
CCOC(=O)C1=C(Nc2ccccc2)CC(C)(O)C(C(=O)OCC)C1c1ccccc1 (stereo unspecified)	4	64*	1	-64	x

Screening results: PubChem, several laboratories
